Results of several laboratories.
Compare with care: the assays were run in different laboratories. pIC50: −log10 of the molar value. ≈ marks a conversion by molar mass, not a printed value.

SMILES | organism | assay | system | setting | measurement | value
N#Cc1c(-c2ccc(Cl)cc2Cl)c(C(N)=O)c(N)n(N)c1=O | Saccharomyces cerevisiae | microbial growth, well diffusion | ATCC9763 | 500 µg/mL | inhibition zone | 10 mm
O=C(O)c1cn(C2CC2)c2cc(N3CCNCC3)c(F)cc2c1=O | Shigella sonnei | microbial growth | ATCC25931 |  | MIC | 0.88 µM (≈ 0.292 µg/mL)
CC(=O)N1CCN(c2ccc(OCC3COC(Cn4ccnc4)(c4ccc(Cl)cc4Cl)O3)cc2)CC1 (stereo not shown) | Saccharomyces cerevisiae | microbial growth, well diffusion | ATCC9763 | 500 µg/mL | inhibition zone | 20 mm
O=C(NC(=S)Nc1ccccn1)c1cccs1 | Leishmania tropica | parasite growth, resazurin |  | promastigote | pIC50 | 6.10
COc1ccc(Cc2[nH]/c(=N/C(=O)C34CC5CC(CC(C5)C3)C4)n(C)c2-c2ccc(OC(=O)C3CC3)c(OC)c2)cc1 | Hepatitis B virus | viral replication, inhibitor | HePAD38 |  | pIC50 | 4.31
Cc1c(C(N)=O)c(N)n(N)c(=O)c1C#N | Saccharomyces cerevisiae | microbial growth, well diffusion | ATCC9763 | 500 µg/mL | inhibition zone | 11 mm
O=C(NC(=S)Nc1nccs1)c1cccs1 | Leishmania tropica | parasite growth, resazurin |  | promastigote | pIC50 | 5.82
COc1ccc(Cc2[nH]/c(=N/C(=O)C34CC5CC(CC(C5)C3)C4)n(C)c2Cc2ccc(OC)c(OC)c2)cc1 | Hepatitis B virus | viral replication, inhibitor | HePAD38 |  | pIC50 | 6.62
O=C(NC(=S)Nc1cccc(O)c1)c1ccco1 | Leishmania tropica | parasite growth, resazurin |  | promastigote | pIC50 | 6.17
COc1ccc(Cc2[nH]/c(=N/C(=O)C34CC5CC(CC(C5)C3)C4)n(C)c2-c2ccc(OC(=O)c3ccc(C(F)(F)F)cc3)c(OC)c2)cc1 | Hepatitis B virus | viral replication, inhibitor | HePAD38 |  | pIC50 | 5.28
